Arrestin-AP2 inh = inhibitors of beta-arrestin/AP2 binding, primary screen, biochemical, GPCR trafficking, flow cytometry; FITC-arrestin peptide / GST-AP2 beads; AP2 beta2 appendage carries R879A mutation; inhibition, % at 10 µM; 340,000 compounds, 0.31% hits; AID 504490, 2011;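 active = inhibition above a set limit, near 3 SD of compounds lacking own fluorescence, cut at about 54% in these data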;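 note: plate controls were DMSO wells for no effect and 5 µM unlabelled arrestin peptide for full effect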
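system = GST-tagged AP2 beta2-adaptin appendage (R879A) on 4 µm glutathione beads | reagent = FITC-labelled arrestin peptide probe, 50 nM final | schedule = compound with beads 12 min RT, then probe 1 h RT | signal = HyperCyt-sampled flow cytometry, FL1 channel, ex 488/em 535 nm | read-out = percent response from loss of bead-bound FITC fluorescence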
NPR2 activator = human GC-B receptor activators, primary screen, HEK293 GC-B cells, cGMP TR-FRET, EC30 CNP; Atrial natriuretic peptide receptor 2 (Homo sapiens), P20594; 0% at EC30 CNP, 100% saturating CNP; activation, % at 10 µM; 370,000 compounds, 0.11% hits;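 active = activation at 10 µM reaching about 35% in either raw or pattern-adjusted values, limit read from the data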
Target sequence (P20594 whole entry, looked up): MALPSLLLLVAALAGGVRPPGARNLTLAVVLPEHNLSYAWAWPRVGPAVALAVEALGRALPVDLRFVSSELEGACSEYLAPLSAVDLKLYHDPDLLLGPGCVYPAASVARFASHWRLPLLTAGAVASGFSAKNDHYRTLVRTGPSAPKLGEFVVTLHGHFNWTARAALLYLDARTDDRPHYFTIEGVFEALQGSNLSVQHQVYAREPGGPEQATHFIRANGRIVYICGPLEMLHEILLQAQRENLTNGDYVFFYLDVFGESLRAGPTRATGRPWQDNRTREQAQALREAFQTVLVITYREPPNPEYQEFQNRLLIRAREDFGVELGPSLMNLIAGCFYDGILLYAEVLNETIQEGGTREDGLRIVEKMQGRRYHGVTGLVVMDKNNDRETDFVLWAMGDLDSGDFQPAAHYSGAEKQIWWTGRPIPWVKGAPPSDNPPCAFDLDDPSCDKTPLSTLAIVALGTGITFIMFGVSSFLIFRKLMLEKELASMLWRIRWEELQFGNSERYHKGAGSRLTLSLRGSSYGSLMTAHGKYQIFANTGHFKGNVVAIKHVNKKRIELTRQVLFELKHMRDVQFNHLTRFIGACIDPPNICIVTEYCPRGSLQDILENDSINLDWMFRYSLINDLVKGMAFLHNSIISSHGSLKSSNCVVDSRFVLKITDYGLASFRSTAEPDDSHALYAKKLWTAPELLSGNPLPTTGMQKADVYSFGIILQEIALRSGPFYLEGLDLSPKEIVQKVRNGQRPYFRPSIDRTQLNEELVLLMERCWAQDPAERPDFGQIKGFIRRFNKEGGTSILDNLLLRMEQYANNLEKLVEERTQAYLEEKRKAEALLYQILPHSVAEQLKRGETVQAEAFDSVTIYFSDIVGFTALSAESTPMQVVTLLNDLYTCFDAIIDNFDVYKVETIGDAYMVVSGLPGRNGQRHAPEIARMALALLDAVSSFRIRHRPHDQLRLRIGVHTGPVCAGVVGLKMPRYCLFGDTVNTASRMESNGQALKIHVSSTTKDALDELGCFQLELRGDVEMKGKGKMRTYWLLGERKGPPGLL
GalR3 antag = GalR3 antagonists in HEK293 cells, primary screen, cell-based, fluorescence readout. Galanin receptor type 3 (Homo sapiens), O60755. HEK293 GalR3-CNG cAMP membrane potential fluorescence; galR3 body fused to GalR1 C-terminus. inhibition, % at 3 µM. 360,000 compounds, 0.44% hits;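 active = inhibition above the screen-wide average plus 3 SD, cut at about 13% in these data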;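 note: forskolin and galanin both at EC90 stimulate the cells; cAMP rise reported by CNG channel membrane potential dye signal; 0% = forskolin plus galanin with DMSO and 100% = forskolin alone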
GC-A act = GC-A stimulated cGMP production enhancers – HEK293 GC-A cells, cGMP TR-FRET, EC30 ANP, primary screen | Atrial natriuretic peptide receptor 1 (Homo sapiens), P16066 | 0% at EC30 ANP, 100% saturating ANP | activation, % at 10 µM | 370,000 compounds, 0.14% hits; in the data active = activation above about 40%
GalR3 antag conf = GalR3 antagonist hit confirmation, cell-based, fluorescence, triplicate. shares compounds with GalR3 antag. HEK293 GalR3 CNG cAMP biosensor, membrane potential fluorescence; galR3 fused to GalR1 carboxy tail; challenged with forskolin and galanin at EC90. inhibition, % at 3 µM. 1,600 compounds, 59% hits. AID 652245, 2013;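 active = inhibition above the primary screen's cutoff, the mean inhibition of all screened compounds plus 3 SD, cut at about 13% in these data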;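 note: 0% = forskolin plus galanin and 100% = forskolin alone with DMSO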
CNG parental = nonspecific cAMP agonists in parental HEK-CNG cells, counter-screen for GalR3 antagonist project, cell-based, fluorescence, high throughput | shares compounds with GalR3 antag | HEK293-CNG parental cells, cAMP membrane potential fluorescence; normalised: DMSO wells 0%, forskolin wells 100% | activation, % at 3 µM | 1,600 compounds, 10% hits | AID 652268, 2013; in the data active = activation above about 1.3%
* marks the source's active call; other numbers are inactive results. In the library only some 0.94% were active in any assay of this set; here they are far more common.

CCCCCCC12Cc3cc(OC)c(OC)cc3C(O1)c1c(cc(C)oc1=O)O2 (centres undefined) was read as NPR2 activator 5, GalR3 antag -6 and GC-A act 1.
Screening Cc1ccc(/C=C2\SC(=S)N(CC3CCCO3)C2=O)o1 (centres undefined) returned Arrestin-AP2 inh 2, NPR2 activator 0, GalR3 antag 4 and GC-A act 3.
For CCCCCN(C(=O)Cc1c(C)n(CCCCC)c2ccccc12)c1ccc(Oc2cccnc2)c(C)c1 the results were NPR2 activator -5, GalR3 antag -5 and GC-A act -3.
For CCOC(=O)c1c(O)c(Cl)c(C)[nH]c1=O the results were Arrestin-AP2 inh 23, NPR2 activator 5, GalR3 antag 16*, GC-A act -1, GalR3 antag conf 19* and CNG parental 0.
Screening Cc1ccc(CN2CCN(/N=C/c3ccc(C(F)(F)F)cc3)CC2)cc1 returned Arrestin-AP2 inh -2, NPR2 activator 1, GalR3 antag 16*, GC-A act 4, GalR3 antag conf 3 and CNG parental 0.
`COc1cc2c(cc1OC)-c1cc(N3CCCc4ccccc43)nc(=O)n1CC2` gave Arrestin-AP2 inh 9, NPR2 activator 29, GalR3 antag 47*, GC-A act 29, GalR3 antag conf 60* and CNG parental 1.
Screening Cc1ccccc1-c1nnn(CC(=O)Nc2ccc3c(c2)OCCO3)n1 returned Arrestin-AP2 inh 7, NPR2 activator 9, GalR3 antag 16*, GC-A act -2, GalR3 antag conf 19* and CNG parental 1.
O=C(Nc1ccc(F)cc1)OCc1cn(Cc2ccc(F)cc2)nn1 was read as NPR2 activator 1 and GC-A act 4.
`CS(=O)(=O)N1C[C@]2(c3ccccc3)CC1Cc1ccccc12` gave NPR2 activator -8 and GC-A act -11.
For CCOc1cc(/C=N/NC(N)=O)cc(Br)c1OCC(=O)Nc1ccccc1C the results were Arrestin-AP2 inh 4, NPR2 activator -6, GalR3 antag 69*, GC-A act -12, GalR3 antag conf 40* and CNG parental 0.
`Cc1cc2c(NCCc3ccccc3)ncnc2s1` gave Arrestin-AP2 inh -9, NPR2 activator -7, GalR3 antag 97*, GC-A act -6, GalR3 antag conf 98* and CNG parental 0.
For Cc1ccc(-c2csc3ncnc(N4CCN(c5ccccc5O)CC4)c23)cc1 the results were Arrestin-AP2 inh 4, NPR2 activator -1, GalR3 antag 3 and GC-A act -2.
C=CCN(c1ccccc1)S(=O)(=O)c1cccc(C(=O)NC2CCN(Cc3ccccc3)CC2)c1 was read as Arrestin-AP2 inh 14, NPR2 activator -2, GalR3 antag 89*, GC-A act -3, GalR3 antag conf 62* and CNG parental 1.4*.
`CCCc1[nH][nH]c(=O)c1C(c1cccc(Cl)c1)C(C#N)C#N` (centres undefined) gave Arrestin-AP2 inh 20, NPR2 activator 1, GalR3 antag -3 and GC-A act 0.
Screening COc1ccc(S(=O)(=O)N(CCc2ccccc2)CC(=O)N/N=C/c2ccc3c(c2)OCO3)cc1 returned Arrestin-AP2 inh 2, NPR2 activator -4, GalR3 antag -3 and GC-A act -10.
C[C@H](CO)N1C[C@H](C)[C@@H](CN(C)C(=O)Nc2ccc(N3CCN(C)CC3)cc2)OCc2cn(nn2)CCCC1=O was read as NPR2 activator -4, GalR3 antag -6 and GC-A act -2.
Screening CC1CCN(CCCNC(=O)c2cn(C)c3ccc(S(=O)(=O)N4CCCC4)cc3c2=O)CC1 returned Arrestin-AP2 inh 5, NPR2 activator -2, GalR3 antag 15*, GC-A act -1, GalR3 antag conf 8 and CNG parental 0.
Screening Cc1cc(N2CCN(CC(C)(C)O)C[C@@H]2C)ccc1N1CCN(CC(C)(C)O)[C@@H](C)C1 returned NPR2 activator 5, GalR3 antag -7 and GC-A act -4.
Screening COC(=O)[C@@]12CCCCC3=C1N(CCC3)C(=O)[C@H]2CC(=O)NCC1CCCCC1 returned NPR2 activator 5 and GC-A act 1.
`O=C(Nc1ccc(F)cc1F)C1CCCN1S(=O)(=O)c1cccnc1` (centres undefined) gave NPR2 activator -2 and GC-A act 2.
CC1CCCc2sc3nc(N4CCN(CCO)CC4)n4ncnc4c3c21 (centres undefined) was read as Arrestin-AP2 inh 26, NPR2 activator 5, GalR3 antag 22*, GC-A act 2, GalR3 antag conf 43* and CNG parental 1.9*.
For O=C(Nc1ccc(C(F)(F)F)cc1)OC1CCC12CCCCC2 (centres undefined) the results were NPR2 activator 4 and GC-A act 3.
`COc1cccc(C2/C(=C(\O)c3ccc4c(c3)OCCO4)C(=O)C(=O)N2CC2CCCO2)c1` (centres undefined) gave Arrestin-AP2 inh -4, NPR2 activator 5, GalR3 antag 2 and GC-A act 3.
`COc1ccc(N2C(=O)CN(Cc3cc(OC)c(OC)c(OC)c3)C2=S)cc1` gave Arrestin-AP2 inh 0, NPR2 activator -1, GalR3 antag 14*, GC-A act -2, GalR3 antag conf 6 and CNG parental -1.
`CC(=O)NC(Cc1c[nH]c2ccccc12)C(=O)OCC(=O)Nc1ccc2c(c1)OCO2` (centres undefined) gave Arrestin-AP2 inh 0, NPR2 activator -1, GalR3 antag 15*, GC-A act 1, GalR3 antag conf 6 and CNG parental 0.
Screening O=C(CN1C(=O)CCC1=O)Nc1nc2c(F)cc(F)cc2s1 returned Arrestin-AP2 inh 21, NPR2 activator 2 and GC-A act 36.
CN(C)S(=O)(=O)c1cccc(C(=O)NCC(=O)NC2CCN(Cc3ccccc3)CC2)c1 was read as Arrestin-AP2 inh 2, NPR2 activator 3, GalR3 antag -10 and GC-A act 0.
